# Data published in BindingDB's records for doi:10.1016/j.bmc.2019.06.043 (Marquette University, 2019).
# Target: T1, Proteinase-activated receptor 1 (Homo sapiens, UniProt P25116)
# T1 sequence (P25116 whole entry): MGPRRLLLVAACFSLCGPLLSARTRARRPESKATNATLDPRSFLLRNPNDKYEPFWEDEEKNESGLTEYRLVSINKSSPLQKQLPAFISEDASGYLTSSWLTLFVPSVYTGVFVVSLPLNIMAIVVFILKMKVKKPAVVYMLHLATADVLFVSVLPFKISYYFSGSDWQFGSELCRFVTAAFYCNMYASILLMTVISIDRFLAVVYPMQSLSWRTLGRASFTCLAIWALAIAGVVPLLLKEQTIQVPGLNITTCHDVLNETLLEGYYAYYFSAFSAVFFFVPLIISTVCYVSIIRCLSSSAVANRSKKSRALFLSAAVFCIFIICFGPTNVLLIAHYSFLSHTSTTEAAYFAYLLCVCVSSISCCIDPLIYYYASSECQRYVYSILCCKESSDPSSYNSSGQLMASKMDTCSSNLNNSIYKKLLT
# Test: Negative allosteric modulation of PAR1 in human EAhy926 cells assessed as reduction in TFLLRN-NH2-induced intracellular calcium mobilization incubated for 15 mins followed by TFLLRN-NH2 addition by Fluo-4-AM dye based fluorescence assay
# How it was run: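 Adherent EA.hy926 endothelial cells in 96-well format, intracellular Ca2+ mobilization triggered by PAR1 agonist TFLLRN-NH2 at 5 µM; single-point % inhibition at 10 µM (n = 4 wells, SEM); 7-point concentration-response curves, 3 wells per concentration, pIC50 from 4-variable non-linear regression; average IC50 ± SEM over independent assays.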
smiles,measurement,value
CCCC(=O)Nc1cccc(NC(=O)c2ccccc2Br)c1,IC50,794 nM
